Laboratory results from ChEMBL document CHEMBL2434871, “Discovery of a potent dual EGFR/HER-2 inhibitor L-2 (selatinib) for the treatment of cancer” (Eur J Med Chem, 2013).
Values belong to the compound of their own block, whether it stands above or below them.

What was measured:
[1] = target: Receptor tyrosine-protein kinase erbB-2 (Homo sapiens, UniProt P04626); assay: Inhibition of HER-2 (unknown origin) using poly-(Glu4-Tyr) as substrate after 1 hr by ELISA-based spectrophotometry
Method in brief: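 ELISA on plates pre-coated with poly(Glu,Tyr 4:1) substrate. Serially diluted compounds plus ATP were added in 50 mM HEPES pH 7.4 containing 20 mM MgCl₂, 0.2 mM MnCl₂, 0.1 mM Na₃VO₄ and 1 mM DTT. Phosphotyrosine was detected with anti-phosphotyrosine antibody PY99 (1:500), then HRP anti-mouse IgG, then o-phenylenediamine/H₂O₂ at pH 5.5.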

[2] = target: Epidermal growth factor receptor (Homo sapiens, UniProt P00533); assay: Inhibition of EGFR (unknown origin) using poly-(Glu4-Tyr) as substrate after 1 hr by ELISA-based spectrophotometry
Chain of Epidermal growth factor receptor (P00533 whole entry): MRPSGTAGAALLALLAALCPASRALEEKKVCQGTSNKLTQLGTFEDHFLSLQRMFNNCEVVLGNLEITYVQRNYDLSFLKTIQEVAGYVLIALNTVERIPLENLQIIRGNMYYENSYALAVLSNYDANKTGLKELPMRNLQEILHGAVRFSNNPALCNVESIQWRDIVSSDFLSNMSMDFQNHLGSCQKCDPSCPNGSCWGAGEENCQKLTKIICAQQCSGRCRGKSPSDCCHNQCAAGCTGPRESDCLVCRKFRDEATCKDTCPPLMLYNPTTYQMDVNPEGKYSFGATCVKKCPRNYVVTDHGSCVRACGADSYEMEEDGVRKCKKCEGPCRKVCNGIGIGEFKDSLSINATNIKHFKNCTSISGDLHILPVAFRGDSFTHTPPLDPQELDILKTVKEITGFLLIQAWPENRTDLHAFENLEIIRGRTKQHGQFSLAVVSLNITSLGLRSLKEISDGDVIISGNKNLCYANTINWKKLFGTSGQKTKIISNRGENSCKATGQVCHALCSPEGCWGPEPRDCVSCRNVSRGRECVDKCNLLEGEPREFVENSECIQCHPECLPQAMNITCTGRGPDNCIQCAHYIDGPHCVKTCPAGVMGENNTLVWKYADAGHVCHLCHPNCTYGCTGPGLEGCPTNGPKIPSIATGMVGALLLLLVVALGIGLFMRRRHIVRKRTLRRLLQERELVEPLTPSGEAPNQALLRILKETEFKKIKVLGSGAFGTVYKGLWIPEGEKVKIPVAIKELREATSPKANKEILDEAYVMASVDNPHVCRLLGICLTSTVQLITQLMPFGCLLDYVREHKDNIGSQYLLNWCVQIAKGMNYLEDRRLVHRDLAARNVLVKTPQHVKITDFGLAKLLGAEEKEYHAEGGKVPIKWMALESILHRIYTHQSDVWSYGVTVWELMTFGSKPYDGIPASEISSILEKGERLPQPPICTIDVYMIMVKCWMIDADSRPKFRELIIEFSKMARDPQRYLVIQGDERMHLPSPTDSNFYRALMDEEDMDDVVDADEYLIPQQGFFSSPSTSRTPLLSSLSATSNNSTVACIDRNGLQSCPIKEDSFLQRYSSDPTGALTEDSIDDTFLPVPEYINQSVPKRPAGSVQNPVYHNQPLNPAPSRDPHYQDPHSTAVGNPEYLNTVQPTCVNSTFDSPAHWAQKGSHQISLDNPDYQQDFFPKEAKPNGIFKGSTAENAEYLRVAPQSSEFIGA

NCI-N87 [3] = assay: Cytotoxicity against human NCI-N87 cells after 72 hrs by SRB assay; type: functional, cell-based; conditions: NCI-N87, 72 h
BT-474 = assay: Cytotoxicity against human BT474 cells after 72 hrs by SRB assay; type: functional, cell-based; conditions: BT-474, 72 h
[4] = AUC (0 to infinity) in Wistar rat at 100 mg/kg, po; type: ADME, organism-based; set-up: time infinity, dose 100 mg/kg, route oral; conditions: plasma
Method in brief: (§1)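 Male Wistar rats (220 ± 10 g), n = 4 per group, given the tosylate salt orally by gavage at 100 mg/kg, suspended in 0.5% sodium carboxymethylcellulose. Blood was sampled at 0.25 to 24 h. Parent compound and the lapatinib metabolite were extracted by C18 solid-phase extraction and analysed by LC/MSn.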

[5] = Mean residence time in Wistar rat at 100 mg/kg, po; type: ADME, organism-based; set-up: dose 100 mg/kg, route oral; conditions: in vivo; method in brief: as §1
Rattus norvegicus [6] = assay: Tmax in Wistar rat at 100 mg/kg, po assessed as lapatinib; type: ADME, organism-based; set-up: dose 100 mg/kg, route oral; conditions: in vivo; method in brief: as §1
[7] = Tmax in Wistar rat at 100 mg/kg, po; type: ADME, organism-based; set-up: dose 100 mg/kg, route oral; conditions: in vivo; method in brief: as §1
NCI-N87 [8] = assay: Antitumor activity against human NCI-N87 cells xenografted in BALB/c athymic mouse assessed as tumor regression at 200 mg/kg, po qd after 28 days relative to vehicle-treated control; type: functional; conditions: NCI-N87, 672 h, read-out: TGI
Method in brief: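 Female BALB/c athymic mice, 4–6 weeks old, received 2 × 10⁶ NCI-N87 or SK-OV-3 cells s.c. in the right flank. At a tumor volume of 100–300 mm³ they were randomized (control n = 10, treated n = 6). Tosylate salt was given at 200 mg/kg qd by oral gavage, and controls received vehicle. Tumor volume was taken as length × width²/2 by caliper. Inhibition = (1 − T/C) × 100% on mean relative tumor volume (RTV). Two-tailed t test.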

Mus musculus [9] = assay: Toxicity in BALB/c athymic mouse xenografted with human NCI-N87 cells assessed as weight loss at 200 mg/kg, po qd after 4 days; type: organism-based; set-up: dose 200 mg/kg, route oral; conditions: in vivo, 96 h
Mus musculus [10] = assay: Toxicity in BALB/c athymic mouse xenografted with human SKOV3 cells assessed as hematuria at 200 mg/kg, po qd after 4 days; type: organism-based, SK-OV-3; set-up: dose 200 mg/kg, route oral; conditions: in vivo, 96 h
Mus musculus [11] = assay: Toxicity in BALB/c athymic mouse xenografted with human SKOV3 cells assessed as bloody stool at 200 mg/kg, po qd after 4 days; type: organism-based, SK-OV-3; set-up: dose 200 mg/kg, route oral; conditions: in vivo, 96 h
Rattus norvegicus [12] = assay: AUC (0 to t) in Wistar rat at 100 mg/kg, po assessed as lapatinib; type: ADME, organism-based, Plasma; set-up: dose 100 mg/kg, route oral; conditions: in vivo; method in brief: as §1
[13] = Aqueous solubility of the compound at 25 degC by shake-flask method; type: physicochemical; conditions: unbuffered water
Rattus norvegicus [14] = assay: Elimination half life in Wistar rat at 100 mg/kg, po assessed as lapatinib; type: ADME, organism-based; set-up: dose 100 mg/kg, route oral; conditions: in vivo; method in brief: as §1
Rattus norvegicus [15] = assay: Mean residence time in Wistar rat at 100 mg/kg, po assessed as lapatinib; type: ADME, organism-based; set-up: dose 100 mg/kg, route oral; conditions: in vivo; method in brief: as §1
Mus musculus [16] = assay: Toxicity in BALB/c athymic mouse xenografted with human NCI-N87 cells assessed as hematuria at 200 mg/kg, po qd after 4 days; type: organism-based; set-up: dose 200 mg/kg, route oral; conditions: in vivo, 96 h
[17] = Cmax in Wistar rat at 100 mg/kg, po; type: ADME, organism-based; set-up: dose 100 mg/kg, route oral; conditions: in vivo; method in brief: as §1
Mus musculus [18] = assay: Toxicity in BALB/c athymic mouse xenografted with human NCI-N87 cells assessed as bloody stool at 200 mg/kg, po qd after 4 days; type: organism-based; set-up: dose 200 mg/kg, route oral; conditions: in vivo, 96 h
[19] = Elimination half life in Wistar rat at 100 mg/kg, po; type: ADME, organism-based; set-up: dose 100 mg/kg, route oral; conditions: in vivo, read-out: beta t1/2 (converted); method in brief: as §1
Mus musculus [20] = assay: Toxicity in BALB/c athymic mouse xenografted with human SKOV3 cells assessed as weight loss at 200 mg/kg, po qd after 4 days; type: organism-based, SK-OV-3; set-up: dose 200 mg/kg, route oral; conditions: in vivo, 96 h
[21] = AUC (0 to t) in Wistar rat at 100 mg/kg, po; type: ADME, organism-based; set-up: dose 100 mg/kg, route oral; conditions: plasma; method in brief: as §1
SK-OV-3 = assay: Antitumor activity against human SKOV3 cells xenografted in BALB/c athymic mouse assessed as tumor regression at 200 mg/kg, po qd after 21 days relative to vehicle-treated control; conditions: SK-OV-3, po, 504 h, read-out: TGI
Rattus norvegicus [22] = assay: AUC (0 to infinity) in Wistar rat at 100 mg/kg, po assessed as lapatinib; type: ADME, organism-based, Plasma; set-up: time infinity, dose 100 mg/kg, route oral; conditions: in vivo; method in brief: as §1
Rattus norvegicus [23] = assay: Cmax in Wistar rat at 100 mg/kg, po assessed as lapatinib; type: ADME, organism-based; set-up: dose 100 mg/kg, route oral; conditions: in vivo; method in brief: as §1

Chain of Receptor tyrosine-protein kinase erbB-2 (P04626 whole entry): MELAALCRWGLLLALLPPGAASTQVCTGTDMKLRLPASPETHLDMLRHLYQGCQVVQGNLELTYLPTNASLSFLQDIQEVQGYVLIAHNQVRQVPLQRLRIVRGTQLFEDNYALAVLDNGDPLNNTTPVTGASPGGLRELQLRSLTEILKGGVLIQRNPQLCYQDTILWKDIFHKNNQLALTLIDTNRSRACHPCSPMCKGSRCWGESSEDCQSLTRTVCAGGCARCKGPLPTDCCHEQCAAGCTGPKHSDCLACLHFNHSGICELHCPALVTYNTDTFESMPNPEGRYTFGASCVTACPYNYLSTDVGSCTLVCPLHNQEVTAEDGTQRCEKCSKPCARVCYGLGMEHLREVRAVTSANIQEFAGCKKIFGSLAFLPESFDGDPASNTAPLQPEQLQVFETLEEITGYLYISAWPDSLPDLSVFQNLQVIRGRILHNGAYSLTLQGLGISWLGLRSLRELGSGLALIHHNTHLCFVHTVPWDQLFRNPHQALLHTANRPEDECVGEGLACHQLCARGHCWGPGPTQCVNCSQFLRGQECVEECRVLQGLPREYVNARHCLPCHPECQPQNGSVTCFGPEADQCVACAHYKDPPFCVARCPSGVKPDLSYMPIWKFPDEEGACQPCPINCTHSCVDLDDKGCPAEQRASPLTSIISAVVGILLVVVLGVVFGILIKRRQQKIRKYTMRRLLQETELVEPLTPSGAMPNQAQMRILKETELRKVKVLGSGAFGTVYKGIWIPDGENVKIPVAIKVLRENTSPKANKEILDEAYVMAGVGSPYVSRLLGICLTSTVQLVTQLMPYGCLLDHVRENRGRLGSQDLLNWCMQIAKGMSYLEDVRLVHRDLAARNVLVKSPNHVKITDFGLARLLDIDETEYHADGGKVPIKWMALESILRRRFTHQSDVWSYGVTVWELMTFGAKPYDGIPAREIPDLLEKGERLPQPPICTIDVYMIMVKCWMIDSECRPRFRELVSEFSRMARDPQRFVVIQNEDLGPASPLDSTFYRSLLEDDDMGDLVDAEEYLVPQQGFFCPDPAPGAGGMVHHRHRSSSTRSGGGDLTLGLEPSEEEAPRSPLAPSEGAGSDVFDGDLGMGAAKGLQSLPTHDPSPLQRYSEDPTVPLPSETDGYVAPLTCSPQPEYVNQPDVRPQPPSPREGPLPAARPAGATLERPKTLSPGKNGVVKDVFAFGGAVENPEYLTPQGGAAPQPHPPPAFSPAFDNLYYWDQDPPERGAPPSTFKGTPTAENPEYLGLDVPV

IC50 [1]: 3.9 nM
SMILES: NS(=O)(=O)CCNCc1ccc(-c2ccc3ncnc(Nc4ccc(OCc5cccc(F)c5)c(Cl)c4)c3c2)o1

IC50 [2]: 28 nM | IC50 [1]: 14.4 nM
SMILES: CCOC(=O)N1CCN(Cc2ccc(-c3ccc4ncnc(Nc5ccc(OCc6cccc(F)c6)c(Cl)c5)c4c3)o2)CC1

IC50 [2]: 26 nM | IC50 [1]: 13.1 nM
SMILES: Fc1cccc(COc2ccc(Nc3ncnc4ccc(-c5ccc(CN6CCOCC6)o5)cc34)cc2Cl)c1
IC50 (NCI-N87 [3]): 62.8 nM | IC50 (BT-474): 84.6 nM

SMILES: CSCCNCc1ccc(-c2ccc3ncnc(Nc4ccc(OCc5cccc(F)c5)c(Cl)c4)c3c2)o1.Cc1ccc(S(=O)(=O)O)cc1
AUC(0-inf) [4]: 8130 ng·h/mL | MRT [5]: 8.19 h | Tmax (Rattus norvegicus [6]): 3 h | Tmax [7]: 3 h | inhibition in vivo at 200 mg/kg (NCI-N87 [8]): 84.7% | Activity (Mus musculus [9]): Non-toxic | Activity (Mus musculus [10]): Non-toxic | Activity (Mus musculus [11]): Non-toxic | AUCt (Rattus norvegicus [12]): 1994 ng·h/mL | solubility [13]: 3000 µg/L | beta t1/2 (Rattus norvegicus [14]): 4.18 h | MRT (Rattus norvegicus [15]): 8.34 h | Activity (Mus musculus [16]): Non-toxic | Cmax [17]: 854 ng/mL | Activity (Mus musculus [18]): Non-toxic | half-life [19]: 266 min | Activity (Mus musculus [20]): Non-toxic | IC50 [2]: 25.1 nM | AUC(0-t) [21]: 7890 ng·h/mL | inhibition in vivo at 200 mg/kg (SK-OV-3): 74.6% | IC50 [1]: 18.3 nM | AUC (Rattus norvegicus [22]): 2058 ng·h/mL | IC50 (NCI-N87 [3]): 47.3 nM | Cmax (Rattus norvegicus [23]): 242 ng/mL | IC50 (BT-474): 35.1 nM

IC50 [2]: 18.7 nM | IC50 [1]: 15.9 nM
SMILES: CS(=O)(=O)NCCNCc1ccc(-c2ccc3ncnc(Nc4ccc(OCc5cccc(F)c5)c(Cl)c4)c3c2)o1

IC50 [2]: 59.9 nM | IC50 [1]: 19.8 nM
SMILES: CS(=O)(=O)N1CCN(Cc2ccc(-c3ccc4ncnc(Nc5ccc(OCc6cccc(F)c6)c(Cl)c5)c4c3)o2)CC1
